Several values for one entry are separate records, joined by “and”; a condition that tells them apart may be missing. Equal values may be shown once. Activity calls are given as the source filed them. The calls are words filed in the database; no cut-off is given here.

Data set [1] concerns SK-N-SH. The experiment in a line: Cytoprotective activity against MG132-induced stress in human SK-N-SH cells assessed as survivality treated 1 hr before MG132 challenge measured after 24 hrs relative to control. It counts as functional. A digest of the protocol:
(§1)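 SK-N-SH cells, 12,500/well, exposed to compound 1 h ahead of MG-132 (5 µM final), then 24 h. Viability by ATPlite-1step luminescence; increased ATP% = (RLU compound − RLU DMSO)/RLU DMSO ×100, with DMSO as negative control. Tested 0.3–80 µM in twofold steps; EC50 from nonlinear regression curve fit; max cytoprotection >60% scored active.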

Data set [2] relates to HeLa. Put plainly: Increase in HSP70 expression in heat shock stress-induced human HeLa cells assessed as granule formation after 2 hrs of recovery time by immunocytochemical staining. It counts as functional, cell-based. A digest of the protocol:
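HeLa cells heat-shocked at 41 °C; HSP70 immunocytochemical staining 2 h after heat shock; automated image acquisition, quantifying HSP70 granule count and total granule area.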

The subject of data set [3] is PC-12. Put plainly: Cytoprotective activity against tunicamycin-induced endoplasmic reticulum stress in rat PC12 cells assessed as viability after 43 hrs relative to control. It counts as functional. In a few lines: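 PC12 cells, 5000/well, differentiated with NGF (50 ng/ml final) for 5–7 days until neurites appear. Compound (1:20 dilution) given together with tunicamycin (750 ng/mL final) for 43 h at 37 °C. Viability by ATPlite; ATP increase expressed against the DMSO plus tunicamycin control.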

In data set [4] the test system is SK-N-SH. The experiment in a line: Decrease in human SK-N-SH cells proliferation upto 20 uM by Click-iT assay. Type of data set: functional, cell-based. In a few lines: (§2)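 Click-iT cell proliferation assay, run on HeLa and SK-N-SH cells across 0–20 µM compound.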
Data set [5] can be described thus: Cytotoxicity against human HeLa cells by MTS assay. It counts as cell-based. A general note: Tetrazolium dyes change colour on reduction, which living cells bring about.
Data set [6] has as its system SK-N-SH. The experiment in a line: Cytoprotective activity against 26S proteasome inhibitor MG132-induced stress in human SK-N-SH cells assessed as cell viability treated 1 hr before MG132 challenge measured after 24 hrs. Conditions: Homo sapiens, SK-N-SH; read-out: EC50. Type of data set: functional, cell-based. A digest of the protocol: as §1
Data set [7] deals with T1, Heat shock factor protein 1 (Homo sapiens) (UniProt Q00613).
T1 sequence (whole entry): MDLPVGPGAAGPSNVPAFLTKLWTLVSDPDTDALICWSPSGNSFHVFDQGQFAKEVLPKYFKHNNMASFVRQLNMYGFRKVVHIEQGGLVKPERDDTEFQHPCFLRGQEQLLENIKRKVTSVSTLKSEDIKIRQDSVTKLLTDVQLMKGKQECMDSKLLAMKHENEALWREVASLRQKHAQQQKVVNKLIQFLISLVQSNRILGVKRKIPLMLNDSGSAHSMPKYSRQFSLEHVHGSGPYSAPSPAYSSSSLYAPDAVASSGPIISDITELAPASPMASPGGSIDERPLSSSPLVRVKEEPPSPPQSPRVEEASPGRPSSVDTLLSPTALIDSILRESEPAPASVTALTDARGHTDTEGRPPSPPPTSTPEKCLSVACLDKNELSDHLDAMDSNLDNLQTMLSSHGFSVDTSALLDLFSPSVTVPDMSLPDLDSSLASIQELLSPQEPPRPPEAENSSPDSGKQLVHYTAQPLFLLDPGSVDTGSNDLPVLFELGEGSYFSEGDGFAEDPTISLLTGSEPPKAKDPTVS
The experiment in a line: Transcriptional activation of HSF1 in heat shock stress-induced human HeLa cells assessed as granule formation treated 1 hr before heat shock challenge measured after 2 hrs by immunocytochemical staining. It counts as cell-based. A digest of the protocol: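 HeLa cells given compound 1 h, then heat shock at 41 °C for 2 h without recovery; HSF1 immunocytochemical staining, quantified by high-content imaging. Range 0.3–80 µM, twofold dilution, 200-fold overall.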

Data set [8] in a line: Cytotoxicity against human SK-N-SH cells by MTS assay. Type of data set: cell-based. In a few lines: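 SK-N-SH cells, 14,000/well, seeded in DMEM with 10% FBS 18 h before compound (1:200 dilution; final 0.3–80 µM). MTS read-out; % inhibition = (MTS DMSO − MTS compound)/MTS DMSO ×100; CC50 by nonlinear regression; average SD across runs 14%.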
The subject of data set [9] is HeLa. Put plainly: Stimulation of human HeLa cells proliferation upto 20 uM by Click-iT assay. It counts as functional, cell-based. A digest of the protocol: as §2
The subject of data set [10] is HeLa. Put plainly: Cytotoxicity against human HeLa cells at 80 uM by MTS assay. It counts as cell-based.
The target of data set [11] is T1, Heat shock factor protein 1 (Homo sapiens). The experiment in a line: Transcriptional activation of HSF1 in human HeLa cells assessed as granule formation treated for 3 hrs at 37 degC without heat shock by immunocytochemical staining.
The target in data set [12] is T2, Heat shock factor protein 1 (Homo sapiens, UniProt Q00613).
T2 sequence (Q00613 whole entry): T1 sequence (whole entry)
Put plainly: Transcriptional activation of HSF1 in heat shock stress-induced human HeLa cells assessed as granule formation at 80 uM treated 1 hr before heat shock challenge measured after 2 hrs by immunocytochemical staining. Type of data set: cell-based.

By EC50 is commonly meant the concentration giving half of the maximal effect. As usually defined, the CC50 is the concentration that lowers cell viability or growth by half. For `OC(CO/N=C(\Cl)c1nc2ccccc2o1)CN1CCCCC1` (configuration not stated), the Activity in [1] was 90.6%; in data set [2] it was 51%; in [3], over 200%; in data set [7], 58%. In addition, the EC50 is 32.9 µM in data set [2] (Homo sapiens, HeLa, 2 h) and 15.7 µM in [6]. For the same compound, the result in data set [4] was Active. The CC50 in [5] came out at 41.7 µM; in data set [8] it was 26 µM. For the same compound, in data set [9], the result was inactive.
The term Inhibition denotes the drop in the measured response relative to a control, in per cent. For the compound `OC(CO/N=C(\Cl)c1nc2ccccc2o1)CN1CCC(F)CC1` (configuration not stated), the EC50 in data set [6] was 18.8 µM. Also, in data set [10], the Inhibition was 35%. For the same compound, the CC50 in data set [8] worked out at 52.6 µM. Also, in data set [11], the outcome was inactive. Also, in [12], the Activity was found to be 63%.
`CC(C)N(CC(O)CO/N=C(\Cl)c1nc2ccccc2o1)C(C)C` (configuration not stated): the Activity in data set [3] was >150% and 300%. The CC50 was 45 µM in data set [5] and 30.8 µM in [8]. Moreover, in data set [6], the EC50 turned out to be 14.7 µM. In addition, the result in [11] was inactive.
Consider `O=C(NCC(O)CO/N=C(\Cl)c1nc2ccccc2o1)N1CCCCC1` (configuration not stated), for which the CC50 in data set [5] is 46.9 µM; in [8], 59.6 µM. Besides, the EC50 in data set [6] is 43.6 µM. Moreover, the outcome in data set [7] and in data set [11] was inactive. The Activity in [12] is 28%.
For the compound `CCCN(CC(O)CO/N=C(\Cl)c1nc2ccccc2o1)C(C)C` (configuration not stated), the outcome in data set [4] was Active. Moreover, the CC50 in data set [5] turned out to be 57.6 µM; in data set [8] it was 50.4 µM. The EC50 in [6] stood at 8.9 µM. For the same compound, the result in [9] and in data set [11] was inactive.

Source of the values: ChEMBL document CHEMBL1152919, “Chloro-oxime derivatives as novel small molecule chaperone amplifiers” (Bioorg Med Chem Lett, 2009).
